Reference: ChEMBL document CHEMBL1127514, “Retinobenzoic acids. 6. Retinoid antagonists with a heterocyclic ring” (1994)
Calls of active or inactive are those of the source. The rule behind the calls is not given here.

How the values were obtained:
HL-60 [1] = test: The ability to induce differentiation of human promyelocytic leukemia cell line HL-60 to mature granulocytes was determined by nitro blue tetrazolium (NBT) reduction assay; type: functional; details: read-out: ED50 (the source's name)
Outline: (§1)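 HL-60 cells grown in RPMI1640 with 5% FCS and antibiotics were seeded at about 8×10^4 cells/mL. Compounds were added from 2 mM ethanol stocks (final ethanol below 0.5%; ethanol-only controls) and cells incubated 4 days. Percent differentiated cells was scored by NBT reduction (0.2% NBT plus TPA 200 ng/mL, 20 min, 37 °C; formazan-positive cells counted, minimum 200 cells). Assays were run at least twice, and ED50 was obtained by the van der Waerden method.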

HL-60 [2] = test: The ability to induce differentiation of human promyelocytic leukemia cell line HL-60 to mature granulocytes relative to retinoic acid was determined by nitro blue tetrazolium (NBT) reduction assay; type: functional
Outline: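 HL-60 cells in RPMI1640 with 5% FCS, 37 °C, 5% CO2, seeded at about 8×10^4 cells/mL. Compounds were added from 2 mM ethanol stocks (final ethanol below 0.5%) and cells incubated 4 days. NBT reduction (0.2% NBT, TPA 200 ng/mL, 20 min, 37 °C) was scored on ≥200 cells. ED50 was calculated by van der Waerden; the value is the retinoic acid ED50 divided by the compound ED50 from concurrent runs, ×100.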

HL-60 [3] = test: The ability to induce differentiation of human promyelocytic leukemia cell line HL-60 to mature granulocytes was determined by nitro blue tetrazolium (NBT) reduction assay; Inactive; type: functional, cell-based; outline: as §1

CCn1c(-c2ccc(C(=O)O)cc2)nc2cc3c(cc21)C(C)(C)CCC3(C)C
EC50 (HL-60 [1]): 46 nM
Relative activity (HL-60 [2]): 4.9

CC(C)n1c(-c2ccc(C(=O)O)cc2)nc2cc3c(cc21)C(C)(C)CCC3(C)C
EC50 (HL-60 [1]): > 10000 nM
Relative activity (HL-60 [2]): < 0.01

CC1(C)CCC(C)(C)c2cc3c(cc21)Nc1ccccc1C(c1ccc(C(=O)O)cc1)N3 (stereo unspecified)
EC50 (HL-60 [1]): > 10000 nM
Relative activity (HL-60 [2]): < 0.01

CC1(C)CCC(C)(C)c2cc3c(cc21)NC(=O)CN(c1ccc(C(=O)O)cc1)C3=O
ED50 (HL-60 [3]): inactive

CC1(C)CCC(C)(C)c2cc3c(cc21)nc(-c1ccc(C(=O)O)cc1)n3-c1ccccc1
ED50 (HL-60 [3]): inactive

CC1(C)CCC(C)(C)c2cc(NC(=O)c3ccc(C(=O)O)cc3)ccc21 [TAMIBAROTENE]
EC50 (HL-60 [1]): 0.79 nM
Relative activity (HL-60 [2]): 350

CC1(C)CCC(C)(C)c2cc3c(cc21)N=C(c1ccc(C(=O)O)cc1)CC(=O)N3
ED50 (HL-60 [3]): inactive

CC1=C(/C=C/C(C)=C/C=C/C(C)=C/C(=O)O)C(C)(C)CCC1 [TRETINOIN]
EC50 (HL-60 [1]): 2.4 nM
Relative activity (HL-60 [2]): 100

CC1(C)CCC(C)(C)c2cc3[nH]c(-c4ccc(C(=O)O)cc4)nc3cc21
EC50 (HL-60 [1]): 320 nM
Relative activity (HL-60 [2]): 0.7

CC1(C)CCC(C)(C)c2cc3c(cc21)nc(-c1ccc(C(=O)O)cc1)n3Cc1ccccc1
ED50 (HL-60 [3]): inactive

Cn1c(-c2ccc(C(=O)O)cc2)nc2cc3c(cc21)C(C)(C)CCC3(C)C
EC50 (HL-60 [1]): 3.4 nM
Relative activity (HL-60 [2]): 65

CN1C(=O)CC(c2ccc(C(=O)O)cc2)=Nc2cc3c(cc21)C(C)(C)CCC3(C)C
EC50 (HL-60 [1]): 530 nM
Relative activity (HL-60 [2]): 0.43

CN1c2cc3c(cc2N=C(c2ccc(C(=O)O)cc2)c2ccccc21)C(C)(C)CCC3(C)C
ED50 (HL-60 [3]): inactive
